# Experiment: Toxicity liver stage against HepG2, at 10uM
# Format: cell-based
# Design: test concentration 10 uM, cell line HepG2-A16-CD81EGFP
# Details: human, HepG2-A16-CD81EGFP cells; read-out: INHIBITION
# Outline: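 Uninfected HepG2-A16-CD81EGFP cells, 3 × 10^3 per well, 1536-well, plated on prespotted compound at 10 μM final, parasite-free screening media added to match infected plates; puromycin 10 μM positive, DMSO 0.5% negative; run in parallel with 48 h PbLuc assay at 37 °C, 5% CO2; viability by CellTiter-Glo luminescence, normalized to controls.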
row,Structure (SMILES),cytotoxicity at 10 µM [%]
1,O=C(NC[C@H]1Cn2c(-c3ccccc3)cnc2CO1)C1CC1,-3.01
2,CC(C)NC(=O)[C@@H]1Cc2[nH]cnc2CN1CCCc1ccccc1,10.1
3,O[C@@H]1C[C@@H](c2nc(-c3cccnc3)no2)N(C2CCOCC2)C1,-4.03
4,COc1cccc(N2CCN(C(=O)c3noc4c3CCCC4)CC2)c1,11.7
5,CN1CC=C(c2noc(CCC(=O)N3CCOCC3)n2)CC1,-0.687
6,CC(=O)N1N=C(Cc2ccccc2)OC1C(=O)NCC(=O)OC(C)(C)C (stereo not drawn),0.15
7,COc1cccc(-c2nc(C)c(C(=O)N[C@@H](CCSC)C(=O)O)s2)c1,-1.64
8,COc1cc(OC)c(C2CC(=O)Oc3cc(C)[nH]c(=O)c32)c(OC)c1 (stereo not drawn),-6.24
9,Cc1nnsc1-c1nnc2sc(C(C)C)nn12,-9.74
10,CSCC(C)(O)CNS(=O)(=O)c1ccc(F)cc1 (stereo not drawn),-8.06
11,Cc1cccc(NC(=O)N2CCC3(CC(=O)N(c4ccsc4)C3)C2)c1 (stereo not drawn),6.47
12,COc1cc(N2C[C@H](C(=O)NC3CC3)[C@@H]3CCO[C@@H]3C2)ncn1,-5.47
13,Cn1cc(N2CCC3(CCN(C(=O)[C@H]4CCCO4)C3)C2=O)cn1 (stereo partly drawn),0.893
14,COc1ncccc1C(=O)N1CC[C@H]2C[C@@H](c3nccs3)O[C@@H]2C1,-0.123
15,CSCCC(CO)NC(=O)c1ccc2[nH]/c(=N\S(C)(=O)=O)sc2c1 (stereo not drawn),-6.96
16,O=C(Cn1nc(N2CCOCC2)ccc1=O)Nc1nccs1,-1.47
17,COc1ccc(N2CCC(C(=O)/N=c3/[nH]ccs3)CC2)nn1,-13.6
18,Cc1cccnc1NC(=O)CC1(Cn2cnnn2)CCCCC1,-5.62
19,Fc1cnc(N2CCO[C@H]3CN(CC4CCC4)C[C@H]32)nc1,-8.71
20,COC(=O)C1=C(C)N=C2SCC(=O)N2C1c1cn(C)nc1C (stereo not drawn),8.9
21,CNc1nc(C2CCCN(C(=O)C(C)C)C2)nc2c1CN(C)CC2 (stereo not drawn),-16.3
22,CC1(C(=O)NC2CCCC2)CN(c2cnccn2)CCO1 (stereo not drawn),-33.9

row,Structure (SMILES),cytotoxicity at 10 µM [%]
1,CC(=O)N1CCN(CCOc2ccc(F)cc2)CC(C(N)=O)C1 (stereo not drawn),-38.9
2,CNC(=O)c1ccc(C2CCCN(C(=O)c3sc(C)nc3C)C2)nc1 (stereo not drawn),-36.5
3,CCN1CCC(c2cncc(N(C)C)n2)CC1,5.12
4,Cc1ncccc1C(=O)Nc1cccc(C[S+](C)[O-])c1C (stereo not drawn),4.08
5,CN(C)c1ccc(C(=O)N2CCCCC2CC(N)=O)c(F)c1 (stereo not drawn),7.12
6,CCOCCS(=O)(=O)c1nnc(NCCOC)s1,-7.18
7,CC(C)c1nn(C)cc1CNCc1cccc(N(C)C)c1,-0.509
8,CC(NC(=O)NCC(C)(C)O)c1ccc(-c2ccncc2)cc1 (stereo not drawn),7.15
9,CC(C)c1nnc(CN2CCCC2C(=O)OCc2ccccc2)o1 (stereo not drawn),2.78
10,CCc1cc(NCCCNS(C)(=O)=O)nc(-c2ccccn2)n1,1.8
11,COc1ccccc1CC1CCCN(CCN2CCOC2=O)C1 (stereo not drawn),6.93
12,Cc1ccc(NC(=O)N2CCN(C(=O)CC3CCCC3)CC2)s1,4.36
13,Clc1cccc(N2CCC(NCc3cc[nH]n3)C2)c1 (stereo not drawn),4.01
14,Cc1oc(NC(=O)C(C)N2CCN(C(=O)C3CC3)CC2)c(C#N)c1C (stereo not drawn),-18.6
15,O=C(Nc1nncs1)N1CCC(CCc2ccc(O)cc2)CC1,6.81
16,O=C(CCn1ccccc1=O)Nc1ccc(C(=O)O)cc1,4.74
17,Cc1cc(C)n(CC2CCCCN2CC(=O)Nc2ccncc2)n1 (stereo not drawn),8.69
18,CC(C)NC(=O)NCCCc1cccc(F)c1,-0.0328
19,O=C(CNC(=O)c1c(F)cccc1Cl)Nc1ccc(F)cn1,8.46
20,CNC(=O)CN(C)C(=O)Cc1csc(C(C)C)n1,-5.07
21,CSCCN(C)C(=O)C1(c2ccc(F)cc2F)CCOCC1,0.53
22,OC[C@@H](O)CN(CCC(F)(F)F)c1ncc(Br)cn1,-8.72

row,Structure (SMILES),cytotoxicity at 10 µM [%]
1,Cc1cc(NC(=O)Cn2nc(C)c(C#N)c2N)ccc1Br,-6.58
2,CC(C)(C)OC(=O)NC1CCC(NC(=O)c2ccc[nH]2)CC1 (stereo not drawn),-17.1
3,CCc1sc(-c2nnc(CNCCn3cccn3)o2)cc1C,5.05
4,CCc1ccc(C(=O)O)cc1S(=O)(=O)Nc1c(C)ccn(C)c1=O,4.28
5,Cc1nc(O)ccc1C(=O)NCc1ncccc1F,7.97
6,CCCNC(=O)c1cccc(CNCc2csc(CC)n2)c1,-10.7
7,CC(=O)c1ccc(S(=O)(=O)N2CCC(c3n[nH]c(C)n3)CC2)cc1,-5.24
8,CC1CCN(CC(O)CN2CCn3c(nnc3C3CC3)C2)CC1 (stereo not drawn),-2.22
9,CCN(CC(=O)NC)S(=O)(=O)c1cnc2c(c1)c(C)nn2C,-1.56
10,CCC(=O)Nc1ccc(F)c(S(=O)(=O)NC(C)(C)C)c1,-1.74
11,N#Cc1ccnc(N2CCN(CC(O)c3cccc(F)c3)CC2)c1 (stereo not drawn),3.15
12,Cc1cccc(CN2CC[C@H]3OCC[C@@]3(C(=O)N3CCOCC3)C2)n1,-1.49
13,CC(=O)N1CCC2(CC1)CCN(C(=O)c1ccc(F)c(C(F)(F)F)c1)C2,-80
14,CC(C)c1nccc([C@@H]2C[C@@H]3CCN(Cc4ccco4)C[C@H]3O2)n1,1.1
15,CC(C)c1cc(CN(C)C(=O)CN2CCC(C(N)=O)CC2)no1,-0.0154
16,O=C(CCn1cncn1)N1CCC2(CC1)[C@H](O)C[C@@H]2OCCO,-0.387
17,Cc1ccc(-c2cnnc(N3CCCC3c3nccs3)n2)o1 (stereo not drawn),3.04
18,Cc1noc(C)c1CN1CCCCC1CCc1ccc(O)cc1 (stereo not drawn),-2.06
19,COc1cc(F)c(C(=O)NCc2ccon2)c(F)c1,2.13
20,CN1N=C(C(=O)N2CCCC(CCc3ccccc3)C2)CCC1=O (stereo not drawn),-10.5
21,CC(=O)c1cc(CN2CCCC23CCN(c2ccccn2)CC3)cs1,-7.69
22,Cc1cc(C)nc(NC(C)Cc2cnccn2)n1 (stereo not drawn),1.54

row,Structure (SMILES),cytotoxicity at 10 µM [%]
1,COc1ccc(CC(=O)N2CCCC(Cn3cc(CN)nn3)C2)cc1 (stereo not drawn),7.22
2,COc1ccccc1C(C(=O)O)N1CCCN(C2CCCC2)CC1 (stereo not drawn),-9.12
3,Cc1cc2nc(C(C)C)cc(N3CCN(c4ccc(O)cc4)CC3)n2n1,10.8
4,O=C(NCCc1nc(-c2cccnc2)no1)c1ccc(C2CCCO2)s1 (stereo not drawn),11.2
5,CC(=O)N1CCN(C(=O)Nc2ccc(Cl)cc2)[C@H]2CS(=O)(=O)C[C@H]21,6.55
6,COc1cccn(C(C)C(=O)NC2CCCC2)c1=O (stereo not drawn),5.32
7,Cc1ccsc1[C@@H]1CCN(C(=O)Cn2cc3ccccc3n2)C[C@H]1O,-1.96
8,CCn1c(C2CCCN(Cc3cc(OC)cc(OC)c3)C2)nn(C)c1=O (stereo not drawn),0.0264
9,CN(C)S(=O)(=O)N1CC[C@]2(O)CCN(c3nccs3)C[C@@H]2C1,-13
10,CN1CCC(N(CCc2ccccc2)C(=O)c2ccc(C#N)nc2)CC1,-3.33
11,COc1cccc(OCC(=O)NCc2ccc3[nH]c(=O)[nH]c3c2)c1,2.59
12,CC(C)C(NC(=O)c1ccc(=O)[nH]c1)c1nnc2n1CCNCC2 (stereo not drawn),-1.86
13,Fc1ccc(Oc2ccc(CNCC3CNc4ccnn4C3)cn2)cc1 (stereo not drawn),-11.6
14,CCc1nccn1C1CCCN(C(=O)c2ccc3c(c2)nnn3C)C1 (stereo not drawn),-10.6
15,CCc1nc(C(=O)N2CCCCC2)nn1-c1ccccc1Cl,2.1
16,CCC(O)CN1CCN(C(=O)c2cnc3n[nH]c(C)c3c2)CC1 (stereo not drawn),-5
17,COCCN(CCOC)C(=O)Nc1cc(C(F)(F)F)c[nH]c1=O,-4.28
18,CC(=O)N(Cc1ncc(C)o1)C1CCN(CCc2cccs2)C1 (stereo not drawn),-8.85
19,O=C(Nc1nncs1)NC1CCN(Cc2ccccc2)C1 (stereo not drawn),-0.397
20,Cc1cc(C)n(CC2CCCCN2CCC(=O)Nc2cc(C)on2)n1 (stereo not drawn),-1.03
21,Cc1cc(C(=O)N2CCN(C(=O)Cc3ccccn3)CC2)c(C)s1,6.18
22,O=C(c1cccc(CNS(=O)(=O)c2ccccc2F)c1)N1CCCC1,-0.0481

row,Structure (SMILES),cytotoxicity at 10 µM [%]
1,CC(CNC(=O)Nc1cn[nH]c1)N1CCOCC1 (stereo not drawn),1.92
2,Cc1nc(C)n(CC2CCCN(Cc3ccc(C(N)=O)cc3)C2)n1 (stereo not drawn),0.818
3,Nc1nc(Nc2ccccc2)cc(N2CCNCC2)n1,1.23
4,CCOCc1nn(CC2CC2)c2c1CN(Cc1ccco1)CC2,2.7
5,CC(=O)N1CCOCC2(CN(Cc3ccccn3)CCO2)C1 (stereo not drawn),-3.28
6,CO[C@H]1CCN(Cc2c(C)noc2C)[C@@H]2CN(Cc3ccncc3)C[C@H]12,5.59
7,c1cc(CN2CCC(c3ccc4c(c3)OCO4)CC2)ccn1,-5.21
8,O=C(Nc1cnccn1)[C@@H]1CCO[C@@H]2CCN(Cc3ccsc3)C[C@@H]21,-77.1
9,c1ccc(CN2CCc3ncnc(-c4ccoc4)c3CC2)nc1,-79
10,O=C(c1cscn1)N1CC[C@@H]2[C@@H]1CCN2C1CCOC1 (stereo partly drawn),4.19
11,CCOC(=O)c1n[nH]cc1-c1cncn1CCn1nc(C)c(C)c1C,-35.3
12,N#Cc1cccc(C(=O)N2CC[C@H]3[C@H]2CCN3CC2CC2)c1,3.03
13,c1cncc(CN2C[C@H]3CCC[C@@H](CNc4cnccn4)[C@H]3C2)c1,-2.1
14,CC(C)N1CCc2c(c(COc3cccnc3)nn2CC2CC2)C1,6.49
15,O=C(CCn1c(C(F)(F)F)cc2cccnc21)N1CCCC1,-21.5
16,Cc1noc(C)c1CN1CCOC2(CCCN(c3nncs3)C2)C1 (stereo not drawn),-2.82
17,CS(=O)(=O)NC1CC2(CCN(CCF)CC2)Oc2ccccc21 (stereo not drawn),-2.68
18,c1cnc(NCc2cncc3c2CCN(Cc2cccnc2)C3)nc1,-68.5
19,C=c1ncsc1=C1NC(c2cccc(CN3CCOCC3)c2)=NO1,-11.3
20,CC(C)=CCN1C(=O)[C@@H]2CC[C@H]1CN(c1ncccn1)C2,9.14
